For series [1], the system named is MDA-MB-231. Kind of series: Growth inhibition of human MDA-MB-231 cells irradiated with UV light for 15 mins followed by 15 mins incubation and measured after 5 days by crystal violet-staining based assay. It is filed as functional, cell-based. The following applies: MDA-MB-231, light or radiation study. The gist of the method: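 MDA-MB-231 cells exposed to prodrug at various concentrations for 6 h in medium with 10% FBS, washed twice with PBS, then irradiated 15 min with UV black lamp (320-400 nm, max 350 nm, ~0.8 mW/cm2 at 12 cm). Held 15 min at room temperature, washed, refed, and grown until untreated cells reached 80% confluency or 5 days. Crystal violet read-out; IC50 from growth inhibition curves.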

Series [2] deals with MDA-MB-231. The experiment in a line: Growth inhibition of human MDA-MB-231 cells measured after 5 days in absence of irradiation by crystal violet-staining based assay. Format: cell-based. Conditions: MDA-MB-231, 120 h; call rule not given here. The gist of the method:
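MDA-MB-231 cells given prodrug at various concentrations for 6 h in medium with 10% FBS, washed twice with PBS. Plate wrapped in aluminum foil to exclude ambient UV, no irradiation. Cells then washed, refed, and grown until untreated cells reached 80% confluency or 5 days. Cell density read by crystal violet staining; IC50 from growth inhibition curves.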

For series [3], the system named is MDA-MB-231. Kind of series: Ratio of IC50 for human MDA-MB-231 cells in absence of irradiation to IC50 for human MDA-MB-231 cells in presence of irradiation.
A short description of series [4]: Drug uptake in human MDA-MB-231 cells at 1 uM after 6 hrs by flow cytometry. It is filed as ADME, cell-based. Conditions: mda-mb-231, 6 h. The gist of the method: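 MDA-MB-231 cells incubated 6 h with 1 µM compound. Uptake read by flow cytometry, with fluorescence intensity normalized to untreated cells. Three biologically independent experiments; standard deviation of mean fluorescence intensity.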

A short description of series [5]: Drug uptake in human MDA-MB-231 cells at 5 uM after 3 hrs by NucBlue live cell stain-based confocal microscopy. Format: ADME. The following applies: mda-mb-231, 3 h. The method in brief:
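MDA-MB-231 cells exposed to 5 µM conjugate for 3 h, then imaged by confocal microscopy at 40x using anthracycline fluorescence; untreated cells imaged as reference.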

Series [6] has as its system MDA-MB-231. Kind of series: Cytotoxicity against human MDA-MB-231 cells at 10 uM after 6 hrs by NucBlue live cell stain-based confocal microscopy. The following applies: mda-mb-231, 6 h.
Series [7] can be described thus: Drug uptake in human HMEC cells at 1 uM after 1 to 6 hrs using Cy5-labeled peptides by confocal microscopy.
The nature of series [8]: Drug uptake in human MDA-MB-231 cells at 1 uM after 1 to 6 hrs using Cy5-labeled peptides by confocal microscopy. The following applies: mda-mb-231, 1 µM.
Series [9] in a line: Binding affinity to exosomes in human MDA-MB-231 cells assessed as co-localization of compound with exosomes out side nucleus area at 1 uM after 1 to 6 hrs using Cy5-labeled peptides by Hoechst-staining based assay. It is filed as ADME, subcellular, Exosome. Conditions: mda-mb-231, 1 µM. The gist of the method: (§1)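 Cy5-labeled L- or D-MARCKS-ED peptide (1 µM) was co-incubated with fluorescent dye-labeled exosomes on MDA-MB-231 cells for 6 h. Peptide and exosome signals were then examined by confocal microscopy, including higher-magnification 3D images, to assess co-localization relative to the nucleus.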

Series [10] in a line: Binding affinity to exosomes in human MDA-MB-231 cells assessed as co-localization of compound with exosomes at 1 uM after 1 to 6 hrs using Cy5-labeled peptides by Hoechst-staining based assay. It is filed as ADME, subcellular, Exosome. Conditions: mda-mb-231, 1 µM. The gist of the method:
as §1

The nature of series [11]: Binding affinity to exosomes in human MDA-MB-231 cells assessed as co-localization of compound with exosomes on plasma membrane at 1 uM after 1 hr using Cy5-labeled peptides by Hoechst-staining based assay. Conditions: mda-mb-231, 1 h. It is filed as ADME, Exosome.
Series [12] can be described thus: Induction of exosomes-mediated drug uptake in human […] cells at 1 uM after 6 hrs in presence of cellmask orange-labeled exosomes by tritc channel based assay. Conditions: mda-mb-231, 6 h. The method in brief: as §1
The nature of series [13]: Induction of exosomes-mediated drug uptake in human […] cells at 1 uM after 6 hrs in presence of cellmask orange-labeled exosomes by Cy5 channel-based assay. The following applies: mda-mb-231, 6 h. The gist of the method: as §1

pIC50: −log10 of the molar value. Non-standard residues stand in square brackets, D forms with d. Residues, ends and D or L forms follow the SMILES beside them. *: point of attachment. X1 = COc1cc(C(C)OC(=O)N2CO[C@@H]3[C@H](C)O[C@@H](O[C@H]4C[C@](O)(C(=O)CO)Cc5c(O)c6c(c(O)c54)C(=O)c4c(OC)cccc4C6=O)C[C@@H]32)c([N+](=O)[O-])cc1OCC(=O)NCCOCCOCCOCCn1nnc2c1-c1ccccc1CN(C(=O)CCNC(=O)CCN1C(=O)CC(*)C1=O)c1ccccc1-2; X2 = COc1cc(C(C)OC(=O)N[C@H]2C[C@H](O[C@H]3C[C@](O)(C(=O)CO)Cc4c(O)c5c(c(O)c43)C(=O)c3c(OC)cccc3C5=O)O[C@@H](C)[C@H]2O)c([N+](=O)[O-])cc1OCC(=O)NCCOCCOCCOCCn1nnc2c1-c1ccccc1CN(C(=O)CCNC(=O)CCN1C(=O)CC(*)C1=O)c1ccccc1-2; Mpa = O=C(O)CCS

With `COc1cc(C(C)OC(=O)N2CO[C@@H]3[C@H](C)O[C@@H](O[C@H]4C[C@](O)(C(=O)CO)Cc5c(O)c6c(c(O)c54)C(=O)c4c(OC)cccc4C6=O)C[C@@H]32)c([N+](=O)[O-])cc1OCC(=O)NCCOCCOCCOCCn1nnc2c1-c1ccccc1CN(C(=O)CCNC(=O)CCN1C(=O)CC(SCCC(=O)N[C@H](CCCCN)C(=O)N[C@H](CCCCN)C(=O)N[C@H](CCCCN)C(=O)N[C@H](CCCCN)C(=O)N[C@H](CCCCN)C(=O)N[C@H](CCCNC(=N)N)C(=O)N[C@H](Cc3ccccc3)C(=O)N[C@H](CO)C(=O)N[C@H](Cc3ccccc3)C(=O)N[C@H](CCCCN)C(=O)N[C@H](CCCCN)C(=O)N[C@H](CO)C(=O)N[C@H](Cc3ccccc3)C(=O)N[C@H](CCCCN)C(=O)N[C@H](CC(C)C)C(=O)N[C@H](CO)C(=O)NCC(=O)N[C@H](Cc3ccccc3)C(=O)N[C@H](CO)C(=O)N[C@H](Cc3ccccc3)C(=O)N[C@H](CCCCN)C(=O)N[C@H](CCCCN)C(=O)N[C@H](CC(N)=O)C(=O)N[C@H](CCCCN)C(=O)N[C@H](CCCCN)C(N)=O)C1=O)c1ccccc1-2` (stereo partly specified), the negative-log IC50 (pIC50) in series [1] is 7.38; in [2] it was 5.70. Besides, the “Ratio IC50” value in series [3] is recorded as 130. For the same molecule, the Drug uptake result in series [4] and in series [5] was “Active” throughout. For the same molecule, the Activity result in series [6] was “Toxic”.
With H-KKKGKKNSSKKFFFFSKFKLSRKKK-NH2, the Drug uptake result in series [7] and in series [8] was “Active” each time.
With `CC(C)C[C@H](NC(=O)[C@H](CCCCN)NC(=O)[C@H](Cc1ccccc1)NC(=O)[C@H](CO)NC(=O)[C@H](CCCCN)NC(=O)[C@H](CCCCN)NC(=O)[C@H](Cc1ccccc1)NC(=O)[C@H](CO)NC(=O)[C@H](Cc1ccccc1)NC(=O)[C@H](CCCNC(=N)N)NC(=O)[C@H](CCCCN)NC(=O)[C@H](CCCCN)NC(=O)[C@H](CCCCN)NC(=O)[C@H](CCCCN)NC(=O)[C@@H](N)CCCCN)C(=O)N[C@@H](CO)C(=O)NCC(=O)N[C@@H](Cc1ccccc1)C(=O)N[C@@H](CO)C(=O)N[C@@H](Cc1ccccc1)C(=O)N[C@@H](CCCCN)C(=O)N[C@@H](CCCCN)C(=O)N[C@@H](CC(N)=O)C(=O)N[C@@H](CCCCN)C(=O)N[C@@H](CCCCN)C(N)=O`, the outcome in series [9], in series [10] and in [11] was Active.
Regarding `COc1cc(C(C)OC(=O)N[C@H]2C[C@H](O[C@H]3C[C@](O)(C(=O)CO)Cc4c(O)c5c(c(O)c43)C(=O)c3c(OC)cccc3C5=O)O[C@@H](C)[C@H]2O)c([N+](=O)[O-])cc1OCC(=O)NCCOCCOCCOCCn1nnc2c1-c1ccccc1CN(C(=O)CCNC(=O)CCN1C(=O)CC(SCCC(=O)N[C@@H](CCCCN)C(=O)N[C@@H](CCCCN)C(=O)N[C@@H](CCCCN)C(=O)N[C@@H](CCCCN)C(=O)N[C@@H](CCCCN)C(=O)N[C@@H](CCCNC(=N)N)C(=O)N[C@@H](Cc3ccccc3)C(=O)N[C@@H](CO)C(=O)N[C@@H](Cc3ccccc3)C(=O)N[C@@H](CCCCN)C(=O)N[C@@H](CCCCN)C(=O)N[C@@H](CO)C(=O)N[C@@H](Cc3ccccc3)C(=O)N[C@@H](CCCCN)C(=O)N[C@@H](CC(C)C)C(=O)N[C@@H](CO)C(=O)NCC(=O)N[C@@H](Cc3ccccc3)C(=O)N[C@@H](CO)C(=O)N[C@@H](Cc3ccccc3)C(=O)N[C@@H](CCCCN)C(=O)N[C@@H](CCCCN)C(=O)N[C@@H](CC(N)=O)C(=O)N[C@@H](CCCCN)C(=O)N[C@@H](CCCCN)C(N)=O)C1=O)c1ccccc1-2` (stereo partly specified) ([Mpa](X2)KKKKKRFSFKKSFKLSGFSFKKNKK-NH2), the values for the pIC50 in series [1] and in [2] were 5.92 and 5.19, respectively. Moreover, in series [3], the Ratio IC50 came out at 5.4. Further, the Drug uptake result in series [4] was “Active”.
In the case of H-GGDYDKIGKNDA-OH, the Drug uptake result in series [7] and in series [8] was “Not Active” in each case.
As to `COc1cc(C(C)OC(=O)N2CO[C@@H]3[C@H](C)O[C@@H](O[C@H]4C[C@](O)(C(=O)CO)Cc5c(O)c6c(c(O)c54)C(=O)c4c(OC)cccc4C6=O)C[C@@H]32)c([N+](=O)[O-])cc1OCC(=O)NCCOCCOCCOCCn1nnc2c1-c1ccccc1CN(C(=O)CCNC(=O)CCN1C(=O)CC(SCCC(=O)N[C@@H](CCCCN)C(=O)N[C@@H](CCCCN)C(=O)N[C@@H](CCCCN)C(=O)N[C@@H](CCCCN)C(=O)N[C@@H](CCCCN)C(=O)N[C@@H](CCCNC(=N)N)C(=O)N[C@@H](Cc3ccccc3)C(=O)N[C@@H](CO)C(=O)N[C@@H](Cc3ccccc3)C(=O)N[C@@H](CCCCN)C(=O)N[C@@H](CCCCN)C(=O)N[C@@H](CO)C(=O)N[C@@H](Cc3ccccc3)C(=O)N[C@@H](CCCCN)C(=O)N[C@@H](CC(C)C)C(=O)N[C@@H](CO)C(=O)NCC(=O)N[C@@H](Cc3ccccc3)C(=O)N[C@@H](CO)C(=O)N[C@@H](Cc3ccccc3)C(=O)N[C@@H](CCCCN)C(=O)N[C@@H](CCCCN)C(=O)N[C@@H](CC(N)=O)C(=O)N[C@@H](CCCCN)C(=O)N[C@@H](CCCCN)C(N)=O)C1=O)c1ccccc1-2` (stereo partly specified), the negative logarithm of the IC50 (pIC50) in series [1] was 7.82; in [2] it was 5.60. The “Ratio IC50” value in series [3] worked out at 170. Further, the Drug uptake entry in series [4] and in series [5] was “Active” in each case. In addition, the Activity result in [6] was “Toxic”.
Consider `CC[C@H](C)[C@H](NC(=O)[C@H](CCCCN)NC(=O)[C@H](CC(=O)O)NC(=O)[C@H](Cc1ccc(O)cc1)NC(=O)[C@H](CC(=O)O)NC(=O)CNC(=O)CNC(=O)CCSC1CC(=O)N(CCC(=O)NCCC(=O)N2Cc3ccccc3-c3c(nnn3CCOCCOCCOCCNC(=O)COc3cc([N+](=O)[O-])c(C(C)OC(=O)N4CO[C@@H]5[C@H](C)O[C@@H](O[C@H]6C[C@](O)(C(=O)CO)Cc7c(O)c8c(c(O)c76)C(=O)c6c(OC)cccc6C8=O)C[C@@H]54)cc3OC)-c3ccccc32)C1=O)C(=O)NCC(=O)N[C@@H](CCCCN)C(=O)N[C@@H](CC(N)=O)C(=O)N[C@@H](CC(=O)O)C(=O)N[C@@H](C)C(N)=O` (stereo partly specified) ([Mpa](X1)GGDYDKIGKNDA-NH2), for which the negative-log IC50 (pIC50) in [1] is 5.89; in series [2], 4.96. For the same molecule, the Ratio IC50 in [3] turned out to be 8.5. Moreover, the Drug uptake result in series [4] is recorded as “Not Active”.
For `CC(C)C[C@@H](NC(=O)[C@@H](CCCCN)NC(=O)[C@@H](Cc1ccccc1)NC(=O)[C@@H](CO)NC(=O)[C@@H](CCCCN)NC(=O)[C@@H](CCCCN)NC(=O)[C@@H](Cc1ccccc1)NC(=O)[C@@H](CO)NC(=O)[C@@H](Cc1ccccc1)NC(=O)[C@@H](CCCNC(=N)N)NC(=O)[C@@H](CCCCN)NC(=O)[C@@H](CCCCN)NC(=O)[C@@H](CCCCN)NC(=O)[C@@H](CCCCN)NC(=O)[C@H](N)CCCCN)C(=O)N[C@H](CO)C(=O)NCC(=O)N[C@H](Cc1ccccc1)C(=O)N[C@H](CO)C(=O)N[C@H](Cc1ccccc1)C(=O)N[C@H](CCCCN)C(=O)N[C@H](CCCCN)C(=O)N[C@H](CC(N)=O)C(=O)N[C@H](CCCCN)C(=O)N[C@H](CCCCN)C(N)=O`, the result in [9], in series [10] and in series [11] was Active. The Drug uptake result in [12], in series [13], in [7] and in series [8] was “Active” each time.
In the case of H-DDDDDRASADDSADLSGASADDDDD-OH, the Drug uptake result in series [7] and in series [8] was “Not Active” each time.

Usually pIC50 stands for the negative decadic logarithm of the IC50, by convention in mol/L.
